Results taken from ChEMBL document CHEMBL3627671, “Novel derivatives of nitro-substituted salicylic acids: Synthesis, antimicrobial activity and cytotoxicity” (Bioorg Med Chem, 2015).

Legend:
Type in all cases: functional
[1] = test system: Aspergillus fumigatus; assay: Antifungal activity against Aspergillus fumigatus 231 after 48 hrs by microdilution broth method; settings: Aspergillus fumigatus, 231, 48 h
Procedure, shortened: (§1)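 CLSI M27-A3 broth microdilution in RPMI 1640 with glutamine, buffered to pH 7.0 with MOPS; DMSO diluent. Yeast inoculum 5 × 10^3 ± 0.2 CFU/mL. Moulds grown on Sabouraud agar 3–10 days before spore harvest, final inoculum 0.5-5 × 10^4 CFU/mL, checked in a Bürker chamber. Incubated dark, humid, 35 °C, read at 24 and 48 h visually and at 540 nm. MIC taken as ≥80% (yeasts) or ≥50% (filamentous) growth reduction versus control.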

[2] = test system: Lichtheimia corymbifera; assay: Antifungal activity against Absidia corymbifera 272 after 48 hrs by microdilution broth method; settings: Lichtheimia corymbifera, 272, 48 h; procedure, shortened: as §1
[3] = test system: Nakaseomyces glabratus; assay: Antifungal activity against Candida glabrata 20/I after 24 hrs by microdilution broth method; procedure, shortened: as §1
[4] = test system: Mycobacterium tuberculosis; assay: Antimycobacterial activity against Mycobacterium tuberculosis H37Rv 331/88 after 14 days; settings: H37Rv 331/88, 336 h
[5] = test system: Mycobacterium kansasii; assay: Antimycobacterial activity against Mycobacterium kansasii 235/80 after 21 days; settings: 235/80, 504 h
Procedure, shortened: (§2)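 Šula's semisynthetic medium micromethod at 37 °C, read after 7, 14 and 21 days. The 1.0 McFarland suspension was diluted 10^-4. MIC determined. 6509/96 is a clinical isolate.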

[6] = test system: Aspergillus fumigatus; assay: Antifungal activity against Aspergillus fumigatus 231 after 24 hrs by microdilution broth method; settings: Aspergillus fumigatus, 231, 24 h; procedure, shortened: as §1
[7] = test system: Candida tropicalis; assay: Antifungal activity against Candida tropicalis 156 after 24 hrs by microdilution broth method; settings: Candida tropicalis, 156, 24 h; procedure, shortened: as §1
[8] = test system: Pichia kudriavzevii; assay: Antifungal activity against Candida krusei E28 after 48 hrs by microdilution broth method; settings: E28, 48 h; procedure, shortened: as §1
[9] = test system: Mycobacterium kansasii; assay: Antimycobacterial activity against Mycobacterium kansasii 235/80 after 14 days; settings: 235/80, 336 h; procedure, shortened: as §2
[10] = test system: Candida tropicalis; assay: Antifungal activity against Candida tropicalis 156 after 48 hrs by microdilution broth method; settings: Candida tropicalis, 156, 48 h; procedure, shortened: as §1
[11] = test system: Staphylococcus aureus; assay: Antibacterial activity against Staphylococcus aureus CCM 4516/08 after 48 hrs by microdilution broth method; settings: CCM 4516/08, 48 h
[12] = test system: Klebsiella pneumoniae; assay: Antibacterial activity against ESBL-positive Klebsiella pneumoniae J 14368/08 after 48 hrs by microdilution broth method; settings: J 14368/08, 48 h
Procedure, shortened: (§3)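 Mueller-Hinton broth microdilution (modified M07-A07), pH 7.4 (±0.2). Compounds dissolved in DMSO, tested at final 500 to 0.49 µmol/L. Inoculum in sterile water matched to 0.5 McFarland. Incubated in the dark, humid atmosphere, 35 °C, read at 24 and 48 h visually and at 540 nm. MIC taken as ≥95% growth reduction (IC95) versus control.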

[13] = test system: Staphylococcus aureus; assay: Antibacterial activity against methicillin-resistant Staphylococcus aureus H 5996/08 after 24 hrs by microdilution broth method; settings: H 5996/08, 24 h
[14] = test system: Candida albicans; assay: Antifungal activity against Candida albicans ATCC 44859 after 24 hrs by microdilution broth method; settings: ATCC 44859, 24 h; procedure, shortened: as §1
[15] = test system: Klebsiella pneumoniae; assay: Antibacterial activity against Klebsiella pneumoniae D 11750/08 after 48 hrs by microdilution broth method; settings: D 11750/08, 48 h; procedure, shortened: as §3
[16] = test system: Enterococcus sp.; assay: Antibacterial activity against Enterococcus sp. J 14365/08 after 24 hrs by microdilution broth method; settings: J 14365/08, 24 h; procedure, shortened: as §3
[17] = test system: Staphylococcus epidermidis; assay: Antibacterial activity against Staphylococcus epidermidis H 6966/08 after 48 hrs by microdilution broth method; settings: H 6966/08, 48 h; procedure, shortened: as §3
[18] = test system: Pseudomonas aeruginosa; assay: Antibacterial activity against Pseudomonas aeruginosa CCM 1961 after 24 hrs by microdilution broth method; settings: CCM 1961, 24 h; procedure, shortened: as §3
[19] = test system: Mycobacterium kansasii; assay: Antimycobacterial activity against Mycobacterium kansasii 6509/96 after 7 days; settings: 6509/96, 168 h; procedure, shortened: as §2
[20] = test system: Trichosporon asahii; assay: Antifungal activity against Trichosporon asahii 1188 after 48 hrs by microdilution broth method; settings: Trichosporon asahii, 1188, 48 h; procedure, shortened: as §1
[21] = test system: Mycobacterium kansasii; assay: Antimycobacterial activity against Mycobacterium kansasii 235/80 after 7 days; settings: 235/80, 168 h; procedure, shortened: as §2
[22] = test system: Klebsiella pneumoniae; assay: Antibacterial activity against ESBL-positive Klebsiella pneumoniae J 14368/08 after 24 hrs by microdilution broth method; settings: J 14368/08, 24 h; procedure, shortened: as §3
[23] = test system: Staphylococcus aureus; assay: Antibacterial activity against methicillin-resistant Staphylococcus aureus H 5996/08 after 48 hrs by microdilution broth method; settings: H 5996/08, 48 h
[24] = test system: Lichtheimia corymbifera; assay: Antifungal activity against Absidia corymbifera 272 after 24 hrs by microdilution broth method; settings: Lichtheimia corymbifera, 272, 24 h; procedure, shortened: as §1
[25] = test system: Staphylococcus aureus; assay: Antibacterial activity against Staphylococcus aureus CCM 4516/08 after 24 hrs by microdilution broth method; settings: CCM 4516/08, 24 h
[26] = test system: Mycobacterium tuberculosis; assay: Antimycobacterial activity against Mycobacterium tuberculosis H37Rv 331/88 after 21 days; settings: H37Rv 331/88, 504 h
[27] = test system: Pseudomonas aeruginosa; assay: Antibacterial activity against Pseudomonas aeruginosa CCM 1961 after 48 hrs by microdilution broth method; settings: CCM 1961, 48 h; procedure, shortened: as §3
[28] = test system: Trichophyton mentagrophytes; assay: Antifungal activity against Trichophyton mentagrophytes 445 after 24 hrs by microdilution broth method; settings: Trichophyton mentagrophytes, 445, 24 h
[29] = test system: Klebsiella pneumoniae; assay: Antibacterial activity against Klebsiella pneumoniae D 11750/08 after 24 hrs by microdilution broth method; settings: D 11750/08, 24 h; procedure, shortened: as §3
[30] = test system: Mycobacterium kansasii; assay: Antimycobacterial activity against Mycobacterium kansasii 6509/96 after 14 days; settings: 6509/96, 336 h; procedure, shortened: as §2
[31] = test system: Enterococcus sp.; assay: Antibacterial activity against Enterococcus sp. J 14365/08 after 48 hrs by microdilution broth method; settings: J 14365/08, 48 h; procedure, shortened: as §3
[32] = test system: Trichosporon asahii; assay: Antifungal activity against Trichosporon asahii 1188 after 24 hrs by microdilution broth method; settings: Trichosporon asahii, 1188, 24 h; procedure, shortened: as §1
[33] = test system: Mycobacterium avium; assay: Antimycobacterial activity against Mycobacterium avium 330/80 after 14 days; settings: 330/80, 336 h
[34] = test system: Mycobacterium avium; assay: Antimycobacterial activity against Mycobacterium avium 330/80 after 21 days; settings: 330/80, 504 h
[35] = test system: Escherichia coli; assay: Antibacterial activity against Escherichia coli CCM4517 after 24 hrs by microdilution broth method; settings: CCM4517, 24 h; procedure, shortened: as §3
[36] = test system: Candida albicans; assay: Antifungal activity against Candida albicans ATCC 44859 after 48 hrs by microdilution broth method; settings: ATCC 44859, 48 h; procedure, shortened: as §1
[37] = test system: Trichophyton mentagrophytes; assay: Antifungal activity against Trichophyton mentagrophytes 445 after 48 hrs by microdilution broth method; settings: Trichophyton mentagrophytes, 445, 48 h
[38] = test system: Staphylococcus epidermidis; assay: Antibacterial activity against Staphylococcus epidermidis H 6966/08 after 24 hrs by microdilution broth method; settings: H 6966/08, 24 h; procedure, shortened: as §3
[39] = test system: Escherichia coli; assay: Antibacterial activity against Escherichia coli CCM4517 after 48 hrs by microdilution broth method; settings: CCM4517, 48 h; procedure, shortened: as §3
[40] = test system: Pichia kudriavzevii; assay: Antifungal activity against Candida krusei E28 after 24 hrs by microdilution broth method; settings: E28, 24 h; procedure, shortened: as §1
[41] = test system: Nakaseomyces glabratus; assay: Antifungal activity against Candida glabrata 20/I after 48 hrs by microdilution broth method; procedure, shortened: as §1
[42] = test system: Mycobacterium kansasii; assay: Antimycobacterial activity against Mycobacterium kansasii 6509/96 after 21 days; settings: 6509/96, 504 h; procedure, shortened: as §2

Measured: MIC

O=C(Nc1ccc([N+](=O)[O-])c(C(F)(F)F)c1)c1cc([N+](=O)[O-])ccc1O
32 µM: [4] | [21] | [26]
62.5 µM: [9] | [11] | [19] | [25] | [30]
31.2 µM: [13] | [23]
125 µM: [5] | [17] | [33] | [34] | [38] | [42]
> 500 µM: [1] | [2] | [3] | [6] | [7] | [8] | [10] | [12] | [14] | [15] | [16] | [18] | [20] | [22] | [24] | [27] | [28] | [29] | [31] | [32] | [35] | [36] | [37] | [39] | [40] | [41]
